Test results: ChEMBL document CHEMBL2375227, “Novel small molecules as apoptosis inducers: synthesis, preliminary structure-activity relationships, and in vitro biological evaluation” (Bioorg Med Chem Lett, 2013)
Blank lines part the entries; values can stand above or below the compound they belong to.

Key:
[1] = Antiproliferative activity against human H460 cells after 48 hrs by MTT assay; type: functional, cell-based; conditions: NCI-H460, 48 h
How it was run: (§1)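 Cells seeded at 3 × 10^3/well and grown 24 h, then exposed to compounds for 48 h. MTT (5 mg/ml stock) added for 2 h at 37 °C, supernatant removed, formazan dissolved in DMSO 15-20 min. Absorbance read at 570 nm. IC50 per cell line, mean of three determinations.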

HeLa = assay: Antiproliferative activity against human HeLa cells after 48 hrs by MTT assay; type: functional, cell-based; how it was run: as §1
[2] = Antiproliferative activity against human A875 cells after 48 hrs by MTT assay; type: functional, cell-based; conditions: A875, 48 h; how it was run: as §1
HepG2 = assay: Antiproliferative activity against human HepG2 cells after 48 hrs by MTT assay; type: functional, cell-based; conditions: HepG2, 48 h; how it was run: as §1
Bel-7402 = assay: Antiproliferative activity against human Bel7402 cells after 48 hrs by MTT assay; type: functional, cell-based; conditions: Bel-7402, 48 h; how it was run: as §1
HT-29 = assay: Antiproliferative activity against human HT-29 cells after 48 hrs by MTT assay; type: functional, cell-based; conditions: HT-29, 48 h; how it was run: as §1
SMMC-7721 = assay: Antiproliferative activity against human SMMC7721 cells after 48 hrs by MTT assay; type: functional, cell-based; conditions: SMMC-7721, 48 h; how it was run: as §1
A549 = assay: Antiproliferative activity against human A549 cells after 48 hrs by MTT assay; type: functional, cell-based; conditions: A549, 48 h; how it was run: as §1
HCT-116 = assay: Antiproliferative activity against human HCT116 cells after 48 hrs by MTT assay; type: functional, cell-based; conditions: HCT-116, 48 h; how it was run: as §1
BXPC-3 = assay: Antiproliferative activity against human BxPC3 cells after 48 hrs by MTT assay; type: functional, cell-based; conditions: BXPC-3, 48 h; how it was run: as §1
[3] = Cell cycle arrest in human A875 cells assessed as accumulation at S phase at 1.5 uM after 48 hrs by propidium iodide staining-based flow cytometric analysis (reference value: 11.46%); type: functional
[4] = Induction of apoptosis in human A875 cells at 0.75 uM after 24 hrs by propidium iodide staining-based flow cytometric analysis (reference value: 1.14%); type: functional
[5] = Cell cycle arrest in human A875 cells assessed as accumulation at S phase at 0.75 uM after 48 hrs by propidium iodide staining-based flow cytometric analysis (reference value: 11.46%); type: functional
[6] = Induction of apoptosis in human A875 cells at 0.38 uM after 24 hrs by propidium iodide staining-based flow cytometric analysis (reference value: 1.14%); type: functional
A875 [7] = assay: Induction of apoptosis in human A875 cells assessed as cell shrinkage and rounding up after 36 hrs by Hoechst 33342 staining-based fluorescence microscopic analysis; type: functional
How it was run: (§2)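 A875 cells (1 × 10^5/well) cultured 24 h, then treated for 36 h at 0.38, 0.75 or 1.5 µM. After PBS rinse and fixation in 75% ethanol, morphology checked by inverted bright-field microscope. Nuclei then stained with Hoechst 33342 (2 µg/mL in PBS) and examined by fluorescence microscopy for condensed, fragmented nuclei.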

A875 [8] = assay: Induction of apoptosis in human A875 cells after 48 hrs by propidium iodide staining-based flow cytometric analysis; type: functional, cell-based
[9] = Cell cycle arrest in human A875 cells assessed as accumulation at G2/M phase at 0.75 uM after 48 hrs by propidium iodide staining-based flow cytometric analysis (reference value: 10.36%); type: functional
[10] = Cell cycle arrest in human A875 cells assessed as accumulation at G0/G1 phase at 0.75 uM after 48 hrs by propidium iodide staining-based flow cytometric analysis (reference value: 78.18%); type: functional
[11] = Induction of apoptosis in human A875 cells at 0.75 uM after 48 hrs by propidium iodide staining-based flow cytometric analysis (reference value: 1.56%); type: functional
[12] = Induction of apoptosis in human A875 cells at 1.5 uM after 24 hrs by propidium iodide staining-based flow cytometric analysis (reference value: 1.14%); type: functional
[13] = Cell cycle arrest in human A875 cells assessed as accumulation at G0/G1 phase at 1.5 uM after 48 hrs by propidium iodide staining-based flow cytometric analysis (reference value: 78.18%); type: functional
[14] = Cell cycle arrest in human A875 cells assessed as accumulation at G2/M phase at 0.38 uM after 48 hrs by propidium iodide staining-based flow cytometric analysis (reference value: 10.36%); type: functional
[15] = Cell cycle arrest in human A875 cells assessed as accumulation at G2/M phase at 1.5 uM after 48 hrs by propidium iodide staining-based flow cytometric analysis (reference value: 10.36%); type: functional
[16] = Cell cycle arrest in human A875 cells assessed as accumulation at G0/G1 phase at 0.38 uM after 48 hrs by propidium iodide staining-based flow cytometric analysis (reference value: 78.18%); type: functional
[17] = Induction of apoptosis in human A875 cells at 0.38 uM after 48 hrs by propidium iodide staining-based flow cytometric analysis (reference value: 1.56%); type: functional
[18] = Cell cycle arrest in human A875 cells assessed as accumulation at S phase at 0.38 uM after 48 hrs by propidium iodide staining-based flow cytometric analysis (reference value: 11.46%); type: functional
[19] = Induction of apoptosis in human A875 cells at 1.5 uM after 48 hrs by propidium iodide staining-based flow cytometric analysis (reference value: 1.56%); type: functional
A875 [20] = assay: Induction of apoptosis in human A875 cells assessed as appearance of condensed nuclei after 36 hrs by Hoechst 33342 staining-based fluorescence microscopic analysis; type: functional, cell-based; how it was run: as §2

Compound: O=C(CSc1ccc(NC(=O)CCCl)cc1)NCc1ccc(Cl)cc1
IC50 [1]: 60.8 µM
IC50 (HeLa): > 80 µM
IC50 [2]: 31.4 µM

Compound: C=CC(=O)Nc1ccc(SCC(=O)NCc2cccc(Cl)c2)cc1
IC50 [1]: 74.5 µM
IC50 (HeLa): > 80 µM
IC50 [2]: 21.1 µM

Compound: O=C(CCl)Nc1ccc(SCC(=O)Nc2ccccn2)cc1
IC50 [1]: 11.9 µM
IC50 (HeLa): 7.8 µM
IC50 [2]: 17.2 µM

Compound: C=CC(=O)Nc1ccc(SCC(=O)Nc2cc(Cl)ccn2)cc1
IC50 [1]: 19.7 µM
IC50 (HeLa): 25.2 µM
IC50 [2]: 14.7 µM

Compound: CC(C)(C)C(=O)Nc1ccc(SCC(=O)Nc2cc(Cl)ccn2)cc1
IC50 [1]: 35.3 µM
IC50 (HeLa): > 80 µM
IC50 [2]: > 80 µM

Compound: O=C(CCl)Nc1ccc(SCC(=O)Nc2cc(Cl)ccn2)cc1
IC50 [1]: 5.6 µM
IC50 (HeLa): 2.8 µM
IC50 [2]: 0.85 µM

Compound: O=C(CSc1ccc(NC(=O)C(Cl)(Cl)Cl)cc1)Nc1ccc(Cl)cn1
IC50 [1]: > 80 µM
IC50 (HeLa): > 80 µM
IC50 [2]: > 80 µM

Compound: O=C(CSc1ccc(NC(=O)CCl)cc1)NCc1ccc(Cl)cc1
IC50 [1]: 23.1 µM
IC50 (HeLa): > 80 µM
IC50 [2]: 8.9 µM

Compound: O=C(CCCl)Nc1ccc(SCC(=O)Nc2ccccn2)cc1
IC50 [1]: 65.4 µM
IC50 (HeLa): 70.4 µM
IC50 [2]: 29.5 µM

Compound: O=C(CCCl)Nc1ccc(SCC(=O)Nc2cc(Cl)ccn2)cc1
IC50 [1]: 10.9 µM
IC50 (HeLa): 21.7 µM
IC50 [2]: 12.3 µM

Compound: O=C(CCl)Nc1ccc(SCC(=O)Nc2ccc(Br)cn2)cc1
IC50 (HepG2): 5.8 µM
IC50 [1]: 0.53 µM
IC50 (Bel-7402): 0.67 µM
IC50 (HeLa): 2.1 µM
IC50 (HT-29): 13.7 µM
IC50 (SMMC-7721): 0.43 µM
IC50 (A549): 6.2 µM
IC50 (HCT-116): 1.2 µM
IC50 [2]: 0.29 µM
IC50 (BXPC-3): 0.28 µM

Compound: CC(C)(C)C(=O)Nc1ccc(SCC(=O)Nc2ccc(Cl)cn2)cc1
IC50 [1]: 67.2 µM
IC50 (HeLa): > 80 µM
IC50 [2]: > 80 µM

Compound: O=C(CSc1ccc(NC(=O)C(Cl)Cl)cc1)Nc1ccc(Br)cn1
IC50 [1]: 47.8 µM
IC50 (HeLa): > 80 µM
IC50 [2]: 56.8 µM

Compound: C=CC(=O)Nc1ccc(SCC(=O)Nc2ccccn2)cc1
IC50 [1]: 76.8 µM
IC50 (HeLa): > 80 µM
IC50 [2]: 23.4 µM

Compound: O=C(CCCl)Nc1ccc(SCC(=O)Nc2ccc(Br)cn2)cc1
IC50 [1]: 1.6 µM
IC50 (HeLa): 15.6 µM
IC50 [2]: 24.3 µM

Compound: O=C(CSc1ccc(NC(=O)CCl)cc1)NCc1cccc(Cl)c1
IC50 [1]: 33.4 µM
IC50 (HeLa): > 80 µM
IC50 [2]: 7.8 µM

Compound: O=C(CCCCl)Nc1ccc(SCC(=O)Nc2ccc(Cl)cn2)cc1
IC50 [1]: > 80 µM
IC50 (HeLa): > 80 µM
IC50 [2]: > 80 µM

More lines, main results first:

IC50 (HeLa): 3.6 µM
Compound: O=C(CSc1nnc(NC(=O)CCl)s1)Nc1ccc(Cl)cn1
IC50 [1]: 5.7 µM
IC50 [2]: 8.6 µM

IC50 (HeLa): 25.8 µM
Compound: O=C(CSc1nnc(NC(=O)c2c(Cl)cccc2Cl)s1)Nc1ccc(Br)cn1
IC50 [1]: 16.8 µM
IC50 [2]: 18.6 µM

IC50 (HeLa): 3.4 µM
Compound: O=C(CSc1nnc(NC(=O)CCl)s1)Nc1ccc(Br)cn1
IC50 [1]: 7.5 µM
IC50 [2]: 13.9 µM

IC50 (HeLa): 70.5 µM
Compound: Cc1ccnc(Cl)c1NC(=O)CSc1nnc(NC(=O)CCl)s1
IC50 [1]: 59.6 µM
IC50 [2]: 34.7 µM

IC50 (HeLa): 5.3 µM
Compound: O=C(CSc1nnc(NC(=O)CCCl)s1)Nc1ccc(Br)cn1
IC50 [1]: 0.56 µM
IC50 [2]: 0.43 µM

IC50 (HeLa): > 80 µM
Compound: COc1ccccc1C(=O)Nc1nnc(SCC(=O)Nc2ccc(C)cn2)s1
IC50 [1]: > 80 µM
IC50 [2]: > 80 µM

IC50 (HeLa): > 80 µM
Compound: COc1ccccc1C(=O)Nc1nnc(SCC(=O)Nc2ccc(Cl)cn2)s1
IC50 [1]: > 80 µM
IC50 [2]: > 80 µM

IC50 (HeLa): > 80 µM
Compound: O=C(CSc1nnc(NC(=O)CCCCl)s1)Nc1ccc(Cl)cn1
IC50 [1]: 55.2 µM
IC50 [2]: > 80 µM

IC50 (HeLa): 10.9 µM
Compound: Cc1ccc(NC(=O)CSc2nnc(NC(=O)CCl)s2)nc1
IC50 [1]: 15.4 µM
IC50 [2]: 18.3 µM

IC50 (HeLa): > 80 µM
Compound: COc1ccccc1C(=O)Nc1nnc(SCC(=O)Nc2c(C)ccnc2Cl)s1
IC50 [1]: > 80 µM
IC50 [2]: > 80 µM

IC50 (HepG2): 3.6 µM
IC50 (Bel-7402): 0.45 µM
IC50 (HeLa): 2.5 µM
IC50 (HT-29): 8.7 µM
IC50 (SMMC-7721): 0.35 µM
IC50 (A549): 0.59 µM
IC50 (HCT-116): 0.61 µM
IC50 (BXPC-3): 0.19 µM
Compound: O=C(CCl)Nc1ccc(SCC(=O)Nc2ccc(Cl)cn2)cc1
Activity [3]: 39.6%
Activity [4]: 25.45%
Activity [5]: 31.2%
Activity [6]: 3.67%
IC50 [1]: 0.42 µM
Activity (A875 [7]): Dose-dependent effect
Activity (A875 [8]): Dose-dependent effect
Activity [9]: 21.8%
Activity [10]: 48.9%
Activity [11]: 41.59%
Activity [12]: 42.88%
Activity [13]: 30.5%
Activity [14]: 10.8%
IC50 [2]: 0.098 µM
Activity [15]: 29.9%
Activity [16]: 60%
Activity [17]: 11.17%
Activity [18]: 29.1%
Activity [19]: 61.59%
Activity (A875 [20]): Dose-dependent effect

IC50 (HeLa): 15.2 µM
Compound: O=C(CSc1nnc(NC(=O)C(Cl)Cl)s1)Nc1ccc(Br)cn1
IC50 [1]: 5.3 µM
IC50 [2]: 6.5 µM

IC50 (HeLa): > 80 µM
Compound: COc1ccccc1C(=O)Nc1nnc(SCC(=O)Nc2ccc(Br)cn2)s1
IC50 [1]: > 80 µM
IC50 [2]: > 80 µM
